Test results from PMC3969268 (Journal of medicinal chemistry, 2012).

How the values were obtained:
[1] = biological target: S. aureus FtsZ (SaFtsZ), wild-type (Staphylococcus aureus, UniProt P0A031); type: binding
[2] = test system: E. coli N43 (acrA1)
[3] = biological target: E. coli FtsZ (EcFtsZ) (Escherichia coli, UniProt P0A9A6); test: Fluorescence anisotropy determination of compound-FtsZ binding affinity, EcFtsZ
[4] = biological target: E. faecalis FtsZ (EfFtsZ) (Enterococcus faecalis, UniProt O08439); test: Fluorescence anisotropy determination of compound-FtsZ binding affinity, EfFtsZ; conditions: for binding to FtsZ (qualitative; Kd not quantifiable): EfFtsZ
[5] = biological target: EcFtsZ-bound BoGTPγS (GTP binding pocket) (Escherichia coli, UniProt P0A9A6); test: BoGTPγS fluorescence anisotropy competition assay, EcFtsZ; parameters: species or system E. coli; conditions: 1 μM BoGTPγS, 5 μM FtsZ, competitor 0 to 40 μM
EcFtsZ-bound BoGTPγS (GTP binding pocket), sequence (P0A9A6 whole entry): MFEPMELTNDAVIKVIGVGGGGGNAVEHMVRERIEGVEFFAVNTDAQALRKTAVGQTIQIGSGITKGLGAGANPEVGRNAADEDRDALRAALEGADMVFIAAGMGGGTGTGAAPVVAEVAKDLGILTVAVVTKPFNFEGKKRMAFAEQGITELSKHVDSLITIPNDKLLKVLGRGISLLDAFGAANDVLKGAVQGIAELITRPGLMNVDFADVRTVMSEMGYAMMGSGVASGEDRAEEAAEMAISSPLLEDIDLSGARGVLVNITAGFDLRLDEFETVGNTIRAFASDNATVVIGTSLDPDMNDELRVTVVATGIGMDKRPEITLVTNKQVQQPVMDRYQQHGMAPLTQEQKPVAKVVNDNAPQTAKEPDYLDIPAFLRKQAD
Procedure, shortened: (§1)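 Competition anisotropy assay: 1 μM BODIPY-GTPγS with 0 or 5 μM FtsZ, plus test compound or unlabeled GTP (0–40 μM), in 50 mM Tris·HCl pH 7.4, 50 mM KCl, 2 mM magnesium acetate. After 5 min at 25 °C, probe anisotropy was read (ex 488/em 510 nm, 4 nm bandwidths), compared with FtsZ-free probe. Triplicates averaged.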

[6] = biological target: T1, I228R mutant SaFtsZ (Staphylococcus aureus, UniProt P0A031, I228R); test: Fluorescence anisotropy binding affinity, I228R mutant SaFtsZ; parameters: species or system S. aureus; conditions: ratio of Kd values
[7] = biological target: T2, SaFtsZ (Staphylococcus aureus, UniProt P0A031); test: FtsZ polymerization light-scattering; type: biochemical, S. aureus
T2 sequence (P0A031 1-390): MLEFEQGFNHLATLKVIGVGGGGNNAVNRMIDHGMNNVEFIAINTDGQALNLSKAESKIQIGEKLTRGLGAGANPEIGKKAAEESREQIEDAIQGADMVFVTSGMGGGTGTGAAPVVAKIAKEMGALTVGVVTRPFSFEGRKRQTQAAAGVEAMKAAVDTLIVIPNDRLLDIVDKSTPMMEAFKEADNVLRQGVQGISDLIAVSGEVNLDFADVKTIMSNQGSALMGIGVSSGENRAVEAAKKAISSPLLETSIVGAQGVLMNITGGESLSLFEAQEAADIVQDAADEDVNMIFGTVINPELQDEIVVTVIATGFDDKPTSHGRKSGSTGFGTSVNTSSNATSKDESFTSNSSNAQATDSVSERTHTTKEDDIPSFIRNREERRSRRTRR

[8] = biological target: G196A mutant SaFtsZ (Staphylococcus aureus, UniProt P0A031, G196A); test: FtsZ polymerization light-scattering; type: biochemical, S. aureus; conditions: G196A mutant (not shown)
[9] = test system: S. aureus 8325-4 (MSSA); type: cell-based; conditions: after 12 incubation cycles
[10] = biological target: T3, E185A mutant SaFtsZ (Staphylococcus aureus, UniProt P0A031, E185A); test: FtsZ polymerization light-scattering; type: biochemical, S. aureus
[11] = biological target: T4, EcFtsZ (Escherichia coli, UniProt P0A9A6); test: Transmission electron microscopy of compound-induced FtsZ polymers, EcFtsZ; type: biochemical, E. coli; conditions: 20 μg/mL
T4 sequence (P0A9A6 whole entry): as the sequence (P0A9A6 whole entry) above

[12] = test system: S. aureus 8325-4 (MSSA); test: Time-kill assay; type: cell-based; conditions: for reduction of bacterial number (CFUs): 8 × MIC (8 μg/mL)
Procedure, shortened: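 Exponential-phase S. aureus 8325-4 was diluted in cation-adjusted Mueller-Hinton broth to 10^5–10^6 CFU/mL, with DMSO as vehicle control. Cultures were shaken at 37 °C and sampled at 0, 2, 4 and 6 h. Samples were plated on tryptic soy agar, centrifuged and resuspended when undiluted to avoid carry-over. Colonies were counted after 24 h at 37 °C.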

[13] = biological target: MAP-rich porcine β-tubulin (70% β-tubulin, 30% MAPs) (Sus scrofa, UniProt P02554); test: Tubulin polymerization light-scattering; type: biochemical; conditions: 40 μg/mL; 2 mg/mL porcine β-tubulin, 1 mM GTP, 37 °C
MAP-rich porcine β-tubulin (70% β-tubulin, 30% MAPs), sequence (P02554 whole entry): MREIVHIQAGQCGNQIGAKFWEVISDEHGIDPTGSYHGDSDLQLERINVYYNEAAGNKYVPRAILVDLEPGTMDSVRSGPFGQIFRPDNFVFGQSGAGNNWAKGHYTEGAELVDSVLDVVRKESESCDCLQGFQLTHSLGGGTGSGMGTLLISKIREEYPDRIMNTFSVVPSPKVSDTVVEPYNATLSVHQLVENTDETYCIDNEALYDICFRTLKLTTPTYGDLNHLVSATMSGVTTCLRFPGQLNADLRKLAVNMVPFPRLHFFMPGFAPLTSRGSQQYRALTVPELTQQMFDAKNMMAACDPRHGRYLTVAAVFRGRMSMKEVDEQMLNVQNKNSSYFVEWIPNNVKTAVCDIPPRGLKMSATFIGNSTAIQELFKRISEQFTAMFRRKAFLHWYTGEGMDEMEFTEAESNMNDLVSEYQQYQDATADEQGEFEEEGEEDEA
MAP-rich porcine β-tubulin (70% β-tubulin, 30% MAPs), sequence (P02550 whole entry partner): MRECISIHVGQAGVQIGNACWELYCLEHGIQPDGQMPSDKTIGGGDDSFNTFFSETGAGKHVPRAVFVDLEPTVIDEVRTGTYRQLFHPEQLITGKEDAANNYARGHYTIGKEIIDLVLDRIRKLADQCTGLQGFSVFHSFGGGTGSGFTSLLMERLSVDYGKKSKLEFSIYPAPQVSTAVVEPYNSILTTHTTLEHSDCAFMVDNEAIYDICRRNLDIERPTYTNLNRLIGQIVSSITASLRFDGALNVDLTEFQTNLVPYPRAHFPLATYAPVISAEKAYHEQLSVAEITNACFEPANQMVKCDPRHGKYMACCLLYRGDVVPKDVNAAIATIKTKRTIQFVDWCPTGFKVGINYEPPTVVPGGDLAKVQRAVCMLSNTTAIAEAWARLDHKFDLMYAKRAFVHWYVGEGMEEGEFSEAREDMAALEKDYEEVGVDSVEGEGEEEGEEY

[14] = biological target: EfFtsZ-bound BoGTPγS (GTP binding pocket) (Enterococcus faecalis, UniProt O08439); test: BoGTPγS fluorescence anisotropy competition assay, EfFtsZ; parameters: species or system E. faecalis; conditions: 1 μM BoGTPγS, 5 μM FtsZ, competitor 0 to 40 μM
[15] = test system: S. aureus; test: Emergence of resistance, large inoculum approach; type: cell-based; conditions: ~3 × 10^9 CFU/mL S. aureus on TSA plates with agent at 4- to 32-fold MIC; 24 h
[16] = biological target: T3, E185A mutant SaFtsZ; test: Fluorescence anisotropy binding affinity, E185A mutant SaFtsZ; parameters: species or system S. aureus; conditions: ratio of Kd values
[17] = biological target: SaFtsZ-bound BoGTPγS (GTP binding pocket) (Staphylococcus aureus, UniProt P0A031); test: BoGTPγS fluorescence anisotropy competition assay, SaFtsZ; conditions: 1 μM BoGTPγS, 5 μM FtsZ, competitor 0 to 40 μM
Procedure, shortened: as §1

[18] = biological target: EfFtsZ (Enterococcus faecalis, UniProt O08439); test: FtsZ polymerization light-scattering; type: biochemical, E. faecalis
[19] = biological target: T1, I228R mutant SaFtsZ; test: FtsZ polymerization light-scattering; type: biochemical, S. aureus
[20] = biological target: T2, SaFtsZ; test: Transmission electron microscopy of compound-induced FtsZ polymers, SaFtsZ; type: biochemical; conditions: 20 μg/mL
[21] = biological target: T4, EcFtsZ; test: FtsZ polymerization light-scattering; type: biochemical, E. coli; conditions: compound 0 to 40 μg/mL, 10 μM protein, 1 mM GTP, 25 °C
[22] = biological target: T4, EcFtsZ; conditions: previously reported; cited from earlier work
[23] = test system: S. aureus 8325-4; test: Minimum bactericidal concentration; type: cell-based
[24] = test system: S. aureus 8325-4 (MSSA); test: MIC broth microdilution, S. aureus 8325-4; type: cell-based; conditions: 24 h
[25] = test system: S. aureus ATCC 49951 (MSSA); test: MIC broth microdilution, S. aureus ATCC 49951; type: cell-based; conditions: Staphylococcus aureus, ATCC49951|MSSA, 24 h
[26] = test system: E. faecalis ATCC 19433 (VSE); test: MIC broth microdilution, E. faecalis ATCC 19433; type: cell-based; conditions: CAMH broth, 24 h, 37 °C
[27] = test system: S. aureus ATCC 33591 (MRSA); test: MIC broth microdilution, S. aureus ATCC 33591; type: cell-based; conditions: CAMH broth + 2% NaCl, 24 h, 37 °C
[28] = test system: E. faecalis ATCC 51575 (VRE); test: MIC broth microdilution, E. faecalis ATCC 51575; type: cell-based; conditions: CAMH broth, 24 h, 37 °C
[29] = test system: S. aureus Mu3 (MRSA); test: MIC broth microdilution, S. aureus Mu3; type: cell-based; conditions: S. aureus Mu3 (MRSA, hetero-GISA); CAMH broth + 2% NaCl, 24 h, 37 °C

E. coli FtsZ (EcFtsZ), sequence (P0A9A6 whole entry): as the sequence (P0A9A6 whole entry) above

CC(C)(C)c1ccc(-c2ccnc(CNC(=N)N)c2)cc1 [compound 14, 1-((4-(4-(tert-Butyl)phenyl)pyridin-2-yl)methyl)guanidine]
binding to FtsZ (qualitative; Kd not quantifiable) [1]: weak nature of the binding interactions
AcrAB efflux pump substrate (inferred from MIC N43 vs W4573) [2]: substrates of the AcrAB efflux pump
binding to FtsZ (qualitative; Kd not quantifiable) [3]: weak nature of the binding interactions
binding to FtsZ (qualitative; Kd not quantifiable) [4]: weak nature of the binding interactions

CC(C)(C)c1ccc(-c2cccc(CNC(=N)N)c2)cc1 [compound 13, 1-((4′-(tert-Butyl)-[1,1′-biphenyl]-3-yl)methyl)guanidine]
effect on anisotropy of FtsZ-bound BoGTPγS [5]: does not significantly alter the anisotropy
affinity for I228R mutant lower than for wild-type SaFtsZ [6]: approximately 10 fold
impact on FtsZ polymerization dynamics (A340) ([7]; SaFtsZ, compound 0 to 40 μg/mL, 10 μM protein, 1 mM GTP, 25 °C): increases both the kinetics and extent
impact on SaFtsZ polymerization (A340) ([7]; wild-type SaFtsZ, 10 μg/mL): stimulatory impact
effect of G196A mutation on stimulation of SaFtsZ polymerization by compound [8]: negligible effect
change of MIC over repeated incubation cycles [9]: did not change to any significant degree
impact on SaFtsZ polymerization (A340) ([10]; 10 μg/mL): essentially no effect
magnitude of stimulation of SaFtsZ polymerization (A340) ([10]; 20 μg/mL): markedly lower than that observed for wild-type SaFtsZ
FtsZ polymer assembly and bundling by EM [11]: promoting only the assembly, and not the bundling, of EcFtsZ polymers
reduction of bacterial number (CFUs) ([12]; within 2 h): three logs
reduction of bacterial number (CFUs) ([12]; within 6 h): four logs
rate of kill relative to vancomycin ([12]; both agents at 8 × MIC): approximately 100 times
impact on tubulin polymerization (A340) [13]: negligible impact
AcrAB efflux pump substrate (inferred from MIC N43 vs W4573) [2]: substrate for the AcrAB efflux transporter
effect on anisotropy of FtsZ-bound BoGTPγS [14]: does not significantly alter the anisotropy
agent-containing plates on which colonies were observed [15]: none
affinity for E185A mutant lower than for wild-type SaFtsZ [16]: approximately 10 fold
effect on anisotropy of FtsZ-bound BoGTPγS [17]: does not significantly alter the anisotropy
impact on FtsZ polymerization dynamics (A340) ([18]; compound 0 to 40 μg/mL, 10 μM protein, 1 mM GTP, 25 °C): increases both the kinetics and extent
impact on SaFtsZ polymerization (A340) ([19]; 10 μg/mL): essentially no effect
magnitude of stimulation of SaFtsZ polymerization (A340) ([19]; 20 μg/mL): markedly lower than that observed for wild-type SaFtsZ
affinity for EfFtsZ lower than affinity for SaFtsZ and EcFtsZ ([4]; ratio of Kd values): approximately 6 fold
FtsZ polymer assembly and bundling by EM [20]: promotes both the assembly and bundling of SaFtsZ polymers
impact on FtsZ polymerization dynamics (A340) [21]: increases both the kinetics and extent

NC(=O)c1c(F)ccc(OCc2nc3cc(Cl)cnc3s2)c1F [PC190723]
impact on EcFtsZ polymerization [22]: does not affect the polymerization

CN[C@H](CC(C)C)C(=O)N[C@H]1C(=O)N[C@@H](CC(N)=O)C(=O)N[C@H]2C(=O)N[C@H]3C(=O)N[C@H](C(=O)N[C@H](C(=O)O)c4cc(O)cc(O)c4-c4cc3ccc4O)[C@H](O)c3ccc(c(Cl)c3)Oc3cc2cc(c3O[C@@H]2O[C@H](CO)[C@@H](O)[C@H](O)[C@H]2O[C@H]2C[C@](C)(N)[C@H](O)[C@H](C)O2)Oc2ccc(cc2Cl)[C@H]1O.Cl [vancomycin]
MBC/MIC [23]: 2
MIC ([24]; Staphylococcus aureus, MSSA): 0.5 mg/L
MIC [25]: 0.5 mg/L
extent of stimulation of FtsZ polymerization (A340) ([18]; 40 μg/mL compound or comparator drug): negligible impact

CC(C)(C)c1ccc(-c2cc(CNC(=N)N)ncn2)cc1 [compound 15, 1-((6-(4-(tert-Butyl)phenyl)pyrimidin-4-yl)methyl)guanidine]
binding to FtsZ (qualitative; Kd not quantifiable) [1]: weak nature of the binding interactions
AcrAB efflux pump substrate (inferred from MIC N43 vs W4573) [2]: substrates of the AcrAB efflux pump
binding to FtsZ (qualitative; Kd not quantifiable) [3]: weak nature of the binding interactions
binding to FtsZ (qualitative; Kd not quantifiable) [4]: weak nature of the binding interactions

oxacillin
extent of stimulation of FtsZ polymerization (A340) ([7]; SaFtsZ, 40 μg/mL compound or comparator drug): negligible impact
MIC [26]: 8.0 mg/L
MIC ([24]; S. aureus 8325-4 (MSSA), CAMH broth, 37 °C, ≥90% growth inhibition): 0.063 mg/L
MIC [27]: >64.0 mg/L
MIC [28]: 64.0 mg/L
MIC [29]: >64.0 mg/L
